Source: ChEMBL document CHEMBL5724801, “EUbOPEN Chemogenomics Library - Multiplex” (2024)
Where “and” joins values, the source holds several entries; their conditions need not be identical. Equal entries are not always repeated.

System: Fibroblast
Experiment: Multiplex assay against human fibroblast
Assay type: toxicity, cell-based
Procedure, shortened: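 On a CQ1 microscope at 37°C and 5% CO2, live cells were imaged after compound addition. They had been stained at seeding with Hoechst33342, BioTracker Green Microtubule Cytoskeleton Dye, MitoTracker Red and Annexin V Alexa Fluor 680. CellPathfinder machine-learning gating assigned cells to Hoechst high-intensity objects or normal cells, normal cells to healthy, pyknosed or fragmented nuclei, and pyknosed cells to mitotic or apoptotic. Tubulin, mitochondrial-mass and membrane-permeability phenotypes are per cents of healthy-nucleus cells.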

[1] = 12 h, 1 µM, compound concentration 1 uM
[2] = 12 h, 10 µM, compound concentration 10 uM
[3] = 24 h, 1 µM, compound concentration 1 uM
[4] = 24 h, 10 µM, compound concentration 10 uM
[5] = 48 h, 1 µM, compound concentration 1 uM
[6] = 48 h, 10 µM, compound concentration 10 uM

## O=S(=O)(c1ccccc1)c1cnc2c(N3CCNCC3)cccc2c1 [INTEPIRDINE]
[1]
  Population Apoptotic (%): 50% and 34%
  Population Fragmented Nuclei (%): 23% and 28%
  Population Healthy Nuclei (%): 67% and 47%
  Population Hoechst High Intensity Objects (%): 3% and 4%
  Population Membrane Permeable-Phenotype (%): 0% and 7%
  Population Mitochondria Different-Phenotype (%): 2% and 7%
  Population Mitotic Cells (%): 50% and 65%
  Population Normal (%): 96% and 95%
  Population Pyknosed Nuclei (%): 9% and 24%
  Population Tubulin-Different-Phenotype (%): 26% and 61%
  Total Cell Count: 212 and 148
[2]
  Population Apoptotic (%): 75% and 61%
  Population Fragmented Nuclei (%): 22% and 43%
  Population Healthy Nuclei (%): 62% and 40%
  Population Hoechst High Intensity Objects (%): 1% and 6%
  Population Membrane Permeable-Phenotype (%): 1% and 5%
  Population Mitochondria Different-Phenotype (%): 8% and 13%
  Population Mitotic Cells (%): 25% and 38%
  Population Normal (%): 98% and 93%
  Population Pyknosed Nuclei (%): 14% and 16%
  Population Tubulin-Different-Phenotype (%): 44% and 68%
  Total Cell Count: 138 and 136
[3]
  Population Apoptotic (%): 54% and 41%
  Population Fragmented Nuclei (%): 16% and 32%
  Population Healthy Nuclei (%): 72% and 44%
  Population Hoechst High Intensity Objects (%): 5% and 0%
  Population Membrane Permeable-Phenotype (%): 2% and 1%
  Population Mitochondria Different-Phenotype (%): 4%
  Population Mitotic Cells (%): 45% and 58%
  Population Normal (%): 94% and 99%
  Population Pyknosed Nuclei (%): 10% and 24%
  Population Tubulin-Different-Phenotype (%): 28% and 59%
  Total Cell Count: 212 and 151
[4]
  Population Apoptotic (%): 40% and 91%
  Population Fragmented Nuclei (%): 28% and 39%
  Population Healthy Nuclei (%): 65% and 50%
  Population Hoechst High Intensity Objects (%): 1% and 4%
  Population Membrane Permeable-Phenotype (%): 0% and 3%
  Population Mitochondria Different-Phenotype (%): 7% and 15%
  Population Normal (%): 98% and 95%
  Population Pyknosed Nuclei (%): 6% and 10%
  Population Tubulin-Different-Phenotype (%): 50% and 67%
  Total Cell Count: 152 and 123
[5]
  Population Apoptotic (%): 66% and 52%
  Population Fragmented Nuclei (%): 22% and 39%
  Population Healthy Nuclei (%): 69% and 45%
  Population Hoechst High Intensity Objects (%): 5% and 3%
  Population Membrane Permeable-Phenotype (%): 0% and 1%
  Population Mitochondria Different-Phenotype (%): 2%
  Population Mitotic Cells (%): 33% and 48%
  Population Normal (%): 94% and 96%
  Population Pyknosed Nuclei (%): 7% and 15%
  Population Tubulin-Different-Phenotype (%): 34% and 54%
  Total Cell Count: 213 and 170
[6]
  Population Apoptotic (%): 63% and 40%
  Population Fragmented Nuclei (%): 23% and 48%
  Population Healthy Nuclei (%): 67% and 38%
  Population Hoechst High Intensity Objects (%): 3% and 6%
  Population Membrane Permeable-Phenotype (%): 1% and 6%
  Population Mitochondria Different-Phenotype (%): 15% and 6%
  Population Mitotic Cells (%): 36% and 60%
  Population Normal (%): 96% and 93%
  Population Pyknosed Nuclei (%): 8% and 12%
  Population Tubulin-Different-Phenotype (%): 47% and 57%
  Total Cell Count: 139 and 125

## C=C(C)[C@H]1CN[C@H](C(=O)O)[C@H]1CC(=O)O [KAINIC ACID]
[1]
  Population Fragmented Nuclei (%): 7.74% and 5.42%
  Population Healthy Nuclei (%): 70.97% and 80.83%
  Population Hoechst High Intensity Objects (%): 0%
  Population Membrane Permeable-Phenotype (%): 7.27% and 2.58%
  Population Mitochondria Different-Phenotype (%): 7.27% and 10.31%
  Population Mitotic Cells (%): 93.94% and 72.73%
  Population Normal (%): 100%
  Population Pyknosed Nuclei (%): 21.29% and 13.75%
  Population Tubulin-Different-Phenotype (%): 10% and 19.07%
  Total Cell Count: 155 and 240
[2]
  Population Apoptotic (%): 8.57% and 22.92%
  Population Fragmented Nuclei (%): 7.35% and 3.47%
  Population Healthy Nuclei (%): 75.49% and 77.99%
  Population Hoechst High Intensity Objects (%): 0%
  Population Membrane Permeable-Phenotype (%): 5.19% and 2.97%
  Population Mitochondria Different-Phenotype (%): 6.49% and 10.89%
  Population Mitotic Cells (%): 91.43% and 77.08%
  Population Normal (%): 100%
  Population Pyknosed Nuclei (%): 17.16% and 18.53%
  Population Tubulin-Different-Phenotype (%): 11.04% and 20.3%
  Total Cell Count: 204 and 259
[3]
  Population Apoptotic (%): 13.51% and 31.58%
  Population Fragmented Nuclei (%): 7.78% and 7.44%
  Population Healthy Nuclei (%): 71.67% and 84.71%
  Population Hoechst High Intensity Objects (%): 0%
  Population Membrane Permeable-Phenotype (%): 3.88% and 1.46%
  Population Mitochondria Different-Phenotype (%): 0.78% and 5.37%
  Population Mitotic Cells (%): 86.49% and 68.42%
  Population Normal (%): 100%
  Population Pyknosed Nuclei (%): 20.56% and 7.85%
  Total Cell Count: 180 and 242
[4]
  Population Apoptotic (%): 5.41% and 14.29%
  Population Fragmented Nuclei (%): 8.53% and 4.49%
  Population Healthy Nuclei (%): 73.93% and 85.02%
  Population Hoechst High Intensity Objects (%): 0%
  Population Membrane Permeable-Phenotype (%): 8.33% and 2.64%
  Population Mitochondria Different-Phenotype (%): 4.49% and 3.52%
  Population Mitotic Cells (%): 94.59% and 85.71%
  Population Normal (%): 100%
  Population Pyknosed Nuclei (%): 17.54% and 10.49%
  Population Tubulin-Different-Phenotype (%): 17.31% and 18.5%
  Total Cell Count: 211 and 267
[5]
  Population Apoptotic (%): 0% and 25%
  Population Fragmented Nuclei (%): 7.94% and 4.31%
  Population Healthy Nuclei (%): 88.89% and 87.84%
  Population Hoechst High Intensity Objects (%): 0%
  Population Membrane Permeable-Phenotype (%): 0.6% and 1.34%
  Population Mitochondria Different-Phenotype (%): 15.48% and 5.36%
  Population Mitotic Cells (%): 100% and 75%
  Population Normal (%): 100%
  Population Pyknosed Nuclei (%): 3.17% and 7.84%
  Total Cell Count: 189 and 255
[6]
  Population Apoptotic (%): 36.36% and 23.53%
  Population Fragmented Nuclei (%): 9.7% and 6.92%
  Population Healthy Nuclei (%): 85.65% and 86.54%
  Population Hoechst High Intensity Objects (%): 0%
  Population Membrane Permeable-Phenotype (%): 2.96% and 2.22%
  Population Mitotic Cells (%): 63.64% and 76.47%
  Population Normal (%): 100%
  Population Pyknosed Nuclei (%): 4.64% and 6.54%
  Total Cell Count: 237 and 260
